From article PMC4624265 (Nuclear medicine and biology, 2015) come the findings set out here.

For series [1], the target named is T1, PSMA (Homo sapiens, UniProt Q04609). In words: PSMA inhibition assay. It is filed as biochemical.
In series [2] the target is T1, PSMA. In words: Reversibility assay. It is filed as biochemical.
Series [3] concerns mice bearing CWR22Rv1 tumor xenografts. In words: Ex vivo biodistribution in CWR22Rv1 tumor-bearing mice. Conditions: indicated by insignificant bone uptake. Put shortly: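 Male athymic NCr-nu/nu mice carried CWR22Rv1 xenografts (about 10^6 cells in 50/50 complete medium/matrigel, right shoulder), used 4–5 weeks after implantation. Under isoflurane, HPLC-purified radiotracer (35–40 μCi in saline) was given by tail vein. For blocking, 250 μg of the PSMA inhibitor in saline was given 1 h before tracer, 4 h group only. Mice were euthanized at 1 h or 4 h, n = 4. Blood was taken by cardiac puncture; organs were weighed and gamma-counted. %ID/g was calculated against standards; two-tailed t-test, p<0.05.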

T1 sequence (Q04609 whole entry): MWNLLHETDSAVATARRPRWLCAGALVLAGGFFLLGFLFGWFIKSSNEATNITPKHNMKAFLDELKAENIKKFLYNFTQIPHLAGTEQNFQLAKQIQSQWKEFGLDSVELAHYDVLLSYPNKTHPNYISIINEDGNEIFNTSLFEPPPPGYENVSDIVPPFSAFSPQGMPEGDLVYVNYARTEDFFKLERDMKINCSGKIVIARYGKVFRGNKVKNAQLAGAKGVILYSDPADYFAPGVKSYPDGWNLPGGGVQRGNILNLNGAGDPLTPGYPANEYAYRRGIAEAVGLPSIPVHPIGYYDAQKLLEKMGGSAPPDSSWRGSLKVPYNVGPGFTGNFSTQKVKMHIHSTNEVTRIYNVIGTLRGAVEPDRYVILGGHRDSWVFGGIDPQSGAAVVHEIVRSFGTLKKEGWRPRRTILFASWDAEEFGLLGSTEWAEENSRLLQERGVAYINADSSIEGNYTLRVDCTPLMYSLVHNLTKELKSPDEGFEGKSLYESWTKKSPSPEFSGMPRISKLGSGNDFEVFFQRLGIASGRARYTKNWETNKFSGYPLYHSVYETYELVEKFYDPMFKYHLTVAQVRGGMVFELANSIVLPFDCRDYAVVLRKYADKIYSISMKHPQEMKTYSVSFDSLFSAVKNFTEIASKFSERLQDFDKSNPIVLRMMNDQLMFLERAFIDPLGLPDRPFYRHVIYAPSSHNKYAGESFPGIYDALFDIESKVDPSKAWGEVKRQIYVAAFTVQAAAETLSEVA

Usually IC50 stands for the concentration that gives 50% inhibition. `NCCCCCC(=O)N[C@@H](CCC(=O)N[C@H](CCCOP(=O)(O)NC(CCC(=O)O)C(=O)O)C(=O)O)C(=O)O` (stereo partly drawn) [compound 3, 2-(((S)-((4R)-4-(4-(6-aminohexanamido)-4-carboxybutanamido)-4-carboxybut-oxy) (hydroxy)phosphoryl)amino)pentanedioic acid] came in with an IC50 in series [1] of 19 nM. Further, in series [2], the “Mode of binding to PSMA” value is recorded as “irreversible”.
In the case of `O=C(O)CCC(NP(=O)(O)OCCC[C@@H](NC(=O)CC[C@H](NC(=O)CCCCCNC(=O)c1ccc(F)cc1)C(=O)O)C(=O)O)C(=O)O` (stereo partly drawn) [compound 5, 2-(((S)-((4R)-4-carboxy-4-(4-carboxy-4-(6-(4-fluorobenzamido)hexanamido)butanamido)butoxy)(hydroxy)phosphoryl)amino) pentanedioic acid], the “Mode of binding to PSMA” value in series [2] is listed as “irreversible”. In series [3], the Defluorination in vivo result was “no defluorination”.
